bCat KO growth: beta-catenin-lacking colon tumor cell growth suppression | viability, % at 10 µM | 140,000 tested, 1.5% active | AID 818 | HCT116 beta-catenin knockout viability, CellTiter-Glo, 60 h; stronger effect = lower value;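 active = viability at or under a set limit, the compound median less 4 SD, cut at about 6% in these data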
H69AR growth 86K: growth inhibitors of human H69AR lung tumor cells. H69AR lung tumor viability, ATP luminescence, 72 h; stronger effect = lower value. viability, % at 10 µM. 85,000 tested, 6% active. AID 598;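 active = viability at or below 40%; inactive = viability above 40%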;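 note: multidrug resistant small cell line overexpressing MRP-1 efflux transporter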
HUVEC prolif 384: blocks proliferation of human endothelial cells; HUVEC proliferation, CellTiter-Glo luminescence, 72 h; stronger effect = lower value; viability, % at 10 µM (by protocol); 86,000 tested, 1.1% active; AID 648;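 active = viability at or below 30%; inactive = viability above 30%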
Lung fibro prol: blocks proliferation of human lung fibroblasts. LL 47 human lung fibroblast viability, ATP luminescence; stronger effect = lower value. 85,000 tested, 1.1% active. viability, % at 10 µM;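 active = viability at or below 50% in the single dose screen; inactive = viability above 50%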;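 note: compound exposure lasted 72 h before the ATP readout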
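Times – overnight cell rest, 72 h compound treatment at 37 °C · Test system – human lung fibroblast line LL 47, low passage · Amount – 1,150 cells in each well · Controls – cell-only wells, no compound · Doses – 0.1% DMSO in all compound wells · Measured by – CellTiter-Glo luminescence · Buffer or medium – IMEM plus 15% FBS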
Cav3 T inh: inhibitors of human Cav3.2 T-type calcium channel; Cav3.2-expressing cells, Fluo-4 calcium fluorescence FDSS; stronger effect = lower value; B-score at 10 µM; 100,000 tested, 4% active;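 active = single-dose well whose peak fluorescence ratio is a statistical outlier from its plate by either plate-standardised score or position-corrected B-score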
PTEN del growth: growth suppressors of cells with PTEN tumor suppressor deletion. viability, % at 10 µM. 140,000 tested, 1.2% active. HCT116 PTEN-null viability, CellTiter-Glo, 60 h; stronger effect = lower value;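 active = viability at or below a set limit, 4 SD under the median of all tested compounds, cut at about 3.7% in these data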;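 note: PTEN knockout HCT116 line with beta catenin targeted HCT116 as companion control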
Large screens that a line does not name were inactive. Hits are enriched below; roughly 7.1% of the tested compounds scored in any of these assays.

O=C(NC1CCCC1)C(c1ccccc1)N(Cc1ccco1)C(=O)Cc1cccs1 (stereo not drawn)	Cav3 T inh -6.2
O=C(CSCc1ccccc1)Nc1nccs1	none
Cc1cc(NC(=O)CCC(=O)N(CCc2ccccc2)C(C(=O)NC2CCCC2)c2ccco2)no1 (stereo not drawn)	Cav3 T inh -3.7
CCC(CC)c1nnc(NC(=O)C2COc3ccccc3O2)s1 (stereo not drawn)	Cav3 T inh -3.9
c1ccc(Cn2nnnc2C(c2ccncc2)N2CCOCC2)cc1 (stereo not drawn)	none
O=S(=O)(Nc1nc2ccccc2nc1Nc1ccc2c(c1)OCCO2)c1cccs1	Cav3 T inh -3.76
COc1ccc(CC(=O)Nc2cc(C)c3c(=O)oc4ccccc4c3n2)cc1	H69AR growth 86K 22 (no result: bCat KO growth, PTEN del growth)
CCSc1nnc(NC(=O)CCc2ccccc2)s1	none
CCn1c(=O)c(C(=O)Nc2ccsc2C(=O)OC)c(O)c2ccccc21	bCat KO growth 4.7 (no result: H69AR growth 86K, HUVEC prolif 384, Lung fibro prol, Cav3 T inh)
COc1cccc(-c2cc(C(F)(F)F)n3ncc(C(=O)NCC4CCCO4)c3n2)c1 (stereo not drawn)	none
CCOC(=O)c1ccccc1NC(=O)c1c(O)c2ccccc2n(CC)c1=O	H69AR growth 86K 40
CC(OC(=O)CCN1C(=O)c2cccc([N+](=O)[O-])c2C1=O)C(=O)Nc1cc(Cl)cc(Cl)c1 (stereo not drawn)	none (no result: H69AR growth 86K, HUVEC prolif 384, Lung fibro prol, Cav3 T inh)
Cc1cc(NC(=O)c2cnn3c(C(F)(F)F)cc(-c4ccccc4)nc23)no1	H69AR growth 86K 38
O=C(Nc1ccc(Cl)cc1)OCc1cn(-c2ccc(Cl)cc2)nn1	Cav3 T inh -4.5 (no result: H69AR growth 86K, HUVEC prolif 384, Lung fibro prol)
O=C(O)c1nc(-c2ccccc2)n(-c2ccccc2)n1	none (no result: H69AR growth 86K, HUVEC prolif 384, Lung fibro prol, Cav3 T inh)
O=C(Nc1ccc2nc(-c3cccnc3)[nH]c2c1)c1ccccc1F	H69AR growth 86K 34
CC12CC(NC(=O)N1c1cccc(C(=O)N3CCN(c4ccccc4F)CC3)c1)c1ccccc1O2 (stereo not drawn)	Cav3 T inh -4.59
COc1ccccc1CNC(=O)C(NS(=O)(=O)c1ccc2c(c1)OCCO2)C(C)C (stereo not drawn)	none (no result: H69AR growth 86K, HUVEC prolif 384, Lung fibro prol, Cav3 T inh)
COc1ccc(-c2cc(C(F)(F)F)n3ncc(C(=O)NCC4CCCO4)c3n2)cc1 (stereo not drawn)	H69AR growth 86K 20 (no result: Cav3 T inh)
CCC(CC)C(=O)Nc1cc(C)c2c(=O)oc3ccccc3c2n1	none
Cc1ccc(NC(=O)COC(=O)c2ccc(OCc3c(C)noc3C)cc2)cc1S(=O)(=O)N1CCOCC1	none (no result: H69AR growth 86K, HUVEC prolif 384, Lung fibro prol, Cav3 T inh)
Cc1cccn2c(=O)c3cc(C(=O)N4CCc5ccccc54)n(C)c3nc12	H69AR growth 86K 25.3 (no result: bCat KO growth, Cav3 T inh, PTEN del growth)
Cc1cnn(-c2cc(N/N=C/c3ccccc3)ncn2)c1	none (no result: H69AR growth 86K, HUVEC prolif 384, Lung fibro prol)
CCc1ccc(C(C)NC(=O)Cn2cnc3c(=O)n(C)c(=O)n(C)c32)cc1 (stereo not drawn)	none
O=C(OCc1csc(Nc2ccccc2)n1)c1ccc(Cl)cc1	none (no result: H69AR growth 86K, HUVEC prolif 384, Lung fibro prol, Cav3 T inh)
Cc1ccc2c(c1)N(C(=O)CCC(=O)O)CCO2	none (no result: H69AR growth 86K, HUVEC prolif 384, Lung fibro prol, Cav3 T inh)
CC(C)COc1ccc2[nH]c3c(c2c1)CCCC3=O	HUVEC prolif 384 20
CCOC(=O)CN(Cc1sccc1C)C(=O)Nc1ccc(OCC)cc1	none (no result: H69AR growth 86K, HUVEC prolif 384, Lung fibro prol, Cav3 T inh)
COc1ccc2c(c1)O/C(=C\c1sccc1C)C2=O	none (no result: H69AR growth 86K, HUVEC prolif 384, Lung fibro prol, Cav3 T inh)
O=C(Nc1ccc(-c2nc3ccc(NC(=O)c4cccs4)cc3[nH]2)cc1)c1cccs1	H69AR growth 86K 3.1, HUVEC prolif 384 4.1, Lung fibro prol 41
O=C(Nc1ccccc1-c1ccccc1NC(=O)c1ccco1)c1ccco1	H69AR growth 86K 40
CCCc1nc2oc(C(=O)c3ccccc3)c(N)c2c2c1COC(C)(C)C2	H69AR growth 86K 5.7, Lung fibro prol 40
COC(=O)[C@@H]1C(c2c(OC)cc(OC)cc2OC)=NO[C@H]1C(=O)OC	none (no result: H69AR growth 86K, HUVEC prolif 384, Lung fibro prol, Cav3 T inh)
O=C(CN1CCN(c2ccccc2F)CC1)Nc1ccccc1F	none (no result: Cav3 T inh)
CCCCCCCCCCS(=O)(=O)N/N=C/c1ccc(O)cc1	none (no result: H69AR growth 86K, HUVEC prolif 384, Lung fibro prol, Cav3 T inh)
CCCn1c(=S)[nH]c2cc(C(=O)N3CCCC(C(=O)OCC)C3)ccc2c1=O (stereo not drawn)	none
Cc1ccc([N+](=O)[O-])cc1-c1[nH]c(-c2ccc(O)c(O)c2)nc1-c1ccccc1	H69AR growth 86K 10
Cc1cc(NC(=O)CSCC(=O)N(c2cccc(Cl)c2)C(C(=O)NC2CCCCC2)c2ccc(O)c(O)c2)no1 (stereo not drawn)	none (no result: H69AR growth 86K, HUVEC prolif 384, Lung fibro prol, Cav3 T inh)
COCCn1c(=S)[nH]c2cc(C(=O)N3CCN(c4ccc(F)cc4)CC3)ccc2c1=O	H69AR growth 86K 35
Cc1ccc(NC(=O)CN2CCCN(S(=O)(=O)c3ccc(Br)s3)CC2)cc1	H69AR growth 86K 31

Screens deposited in PubChem BioAssay by several laboratories.
